For orientation: AUC means the area under the concentration-time curve, a measure of exposure. Low values mean less exposure, high ones more exposure. The Cmax is the peak of the concentration-time curve. A word on the clearance: it is a measure of how efficiently the substance is removed, as volume per time. High values mean efficient removal, low ones inefficient removal. As a reminder, the bioavailability is dose-corrected exposure relative to a reference, in per cent. Low readings indicate poor availability, high ones good availability. One may read the half-life as the time in which the quantity being followed falls by half. A word on the solubility: it is how much of the substance goes into solution per volume. A high value points to much dissolved substance.

In brackets after ≈: the same amount, converted by molar mass.

Data set [1] can be described thus: Clearance in human liver microsomes. It counts as ADME, Microsome. The note with it: read-out: CLH. A general note: Liver microsomes are vesicles of endoplasmic reticulum, rich in cytochrome P450 enzymes.
The nature of data set [2]: Volume of distribution at steady state in iv dosed rat. It counts as ADME, organism-based. The note with it: in vivo, read-out: Vdss. In a few lines: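 Rats dosed intravenously in PEG 400/ethanol (90:10 v/v); steady-state volume of distribution taken from the iv plasma profile.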
Data set [3] relates to Rattus norvegicus. Put plainly: (§1) AUC in rat at 5 mg/kg, po at 24 hrs. More on the design: time < 24 hr, dose 5 mg/kg, route oral. As to conditions: in vivo, 24 h; call rule not given here. It counts as ADME, organism-based, Plasma.
Data set [4] can be described thus: Cmax in rat at 5 mg/kg, po. The format is ADME, organism-based. The note with it: in vivo. On the set-up: dose 5 mg/kg, route oral.
The subject of data set [5] is Rattus norvegicus. Briefly: (§2) Oral bioavailability in rat at 5 mg/kg. The format is ADME, organism-based. The note with it: in vivo.
The nature of data set [6]: Clearance in iv dosed rat. The format is ADME, organism-based. As to conditions: in vivo.
A short description of data set [7]: as §1. It counts as ADME, organism-based, Plasma. On the set-up: time < 24 hr, dose 5 mg/kg, route oral. As to conditions: plasma.
A short description of data set [8]: as §2. As to conditions: in vivo. The format is ADME, organism-based.
Another data set has as its system Plasma. Briefly: Plasma concentration in human at 20 mg, po administered as solution measured after 16 hrs. It counts as ADME, organism-based. The note with it: in vivo, BLD = below limit of detection.
Data set [9] is described as follows: Half life in human at 20 mg, po administered as solution measured between 2 and 12 hrs post-dosing. The note with it: in vivo. It counts as ADME, organism-based.
Data set [10] can be described thus: Drug absorption in human colon at 200 mg, po measured between 12 to 96 hrs. It counts as ADME, organism-based. The note with it: in vivo. In a few lines: (§3)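 Healthy subjects given 200 mg as a spray-dried capsule, fasted, with plasma sampled 0–96 h. Bioavailability is relative to a 20 mg oral solution, based on dose-normalized AUC(INF).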
Data set [11] in a line: Oral bioavailability in human at 200 mg administered as capsule formulation. It counts as ADME, organism-based. The note with it: in vivo. In a few lines: as §3
A short description of data set [12]: Aqueous solubility of the compound. The note with it: buffer. The format is physicochemical.

Consider `O=C(NCCN1CCOCC1)c1cc(-c2ncc(F)c3c(C(=O)C(=O)N4CCN(C(=O)c5ccccc5)CC4)c[nH]c23)n[nH]1`, for which, in data set [1], the CLint scaled is above 29 mL/min/kg.

On to `NC(=O)c1ncc(F)c2c(C(=O)C(=O)N3CCN(C(=O)c4ccccc4)CC3)c[nH]c12`, for which, in data set [2], the Vd is 1.4 L/kg. The molecule also returned an AUC in the data set on Rattus norvegicus [3] of 2.6 µM·h. Also, the CLint scaled in [1] was below 21 mL/min/kg. Also, the concentration in data set [4] peaked (Cmax) at 603 nM. Further, in the data set on Rattus norvegicus [5], the F turned out to be 68%.

Regarding `CNC(=O)c1ncc(F)c2c(C(=O)C(=O)N3CCN(C(=O)c4ccccc4)CC3)c[nH]c12`, the Vd in data set [2] was 0.74 L/kg. For the same molecule, in the data set on Rattus norvegicus [3], the area under the curve (AUC) stood at 1.5 µM·h. In data set [1], the CLint scaled is below 21 mL/min/kg. In data set [4], this molecule returned a Cmax of 326 nM. The F in the data set with Rattus norvegicus [5] was 63%.

`Cc1ccn(-c2ncc(F)c3c(C(=O)C(=O)N4CCN(C(=O)c5ccccc5)CC4)c[nH]c23)n1`: the Vd in [2] turned out to be 0.6 L/kg. In the data set with Rattus norvegicus [3], the area under the curve (AUC) turned out to be 2.1 µM·h. In [1], the CLint scaled is below 21 mL/min/kg. The molecule further showed a Cmax in data set [4] of 498 nM. The molecule also yielded a F with Rattus norvegicus [5] of 61%.

On to `O=C(C(=O)N1CCN(C(=O)c2ccccc2)CC1)c1c[nH]c2c(-c3cnco3)ncc(F)c12`, for which the Vd in data set [2] is 0.14 L/kg. This molecule also came in with a clearance in data set [6] of 1.4 mL/min/kg. The molecule further had an exposure (AUC) at 24 h in data set [7] of 12 µM·h. Also, the CLint scaled in [1] was below 21 mL/min/kg. In data set [4], this molecule returned a peak concentration (Cmax) of 1290 nM. Further, the bioavailability in [8] is 20%.

For the molecule `O=C(C(=O)N1CCN(C(=O)c2ccccc2)CC1)c1c[nH]c2c(-n3cncn3)ncc(F)c12`, the Vd in [2] is 0.26 L/kg. Further, in data set [1], the CLint scaled is below 21 mL/min/kg. In addition, the concentration in data set [4] peaked (Cmax) at 8760 nM. Further, the F in the data set with Rattus norvegicus [5] was found to be 95%.

Turning to `Cc1ncn(-c2ncc(F)c3c(C(=O)C(=O)N4CCN(C(=O)c5ccccc5)CC4)c[nH]c23)n1`, the Vd in data set [2] was determined as 0.18 L/kg. In the data set on Rattus norvegicus [3], this molecule had an AUC of 160 µM·h. In data set [1], the CLint scaled is below 21 mL/min/kg. Also, the F in the data set with Rattus norvegicus [5] amounted to 77%.

`O=C(C(=O)N1CCN(C(=O)c2ccccc2)CC1)c1c[nH]c2c(-c3cc[nH]n3)ncc(F)c12`: the Vd in data set [2] was determined as 0.25 L/kg. This molecule also had an AUC with Rattus norvegicus [3] of 12.5 µM·h. In addition, the CLint scaled in data set [1] is below 21 mL/min/kg. In data set [4], the Cmax came out at 1400 nM. In the data set on Rattus norvegicus [5], this molecule showed an F of 33%.

Regarding `NC(=O)c1cc(-c2ncc(F)c3c(C(=O)C(=O)N4CCN(C(=O)c5ccccc5)CC4)c[nH]c23)n[nH]1`, in data set [1], the CLint scaled is at most 29 mL/min/kg.

Consider `CN(C)C(=O)c1cc(-c2ncc(F)c3c(C(=O)C(=O)N4CCN(C(=O)c5ccccc5)CC4)c[nH]c23)n[nH]1`, for which, in data set [1], the CLint scaled was below 21 mL/min/kg.

Consider `CNC(=O)c1cc(-c2ncc(F)c3c(C(=O)C(=O)N4CCN(C(=O)c5ccccc5)CC4)c[nH]c23)n[nH]1`, for which, in data set [1], the CLint scaled is at most 29 mL/min/kg.

Turning to `COc1ncc(OC)c2c(C(=O)C(=O)N3CCN(C(=O)c4ccccc4)CC3)c[nH]c12`, the Vd in data set [2] was 1.1 L/kg. In data set [7], this molecule showed an AUC at 24 h of 6.3 µM·h. The Cmax in [4] was found to be 1890 nM.

Consider `O=C(C(=O)N1CCN(C(=O)c2ccccc2)CC1)c1c[nH]c2c(-c3cnccn3)ncc(F)c12`, for which, in data set [1], the CLint scaled was at most 29 mL/min/kg.

As to `O=C(C(=O)N1CCN(C(=O)c2ccccc2)CC1)c1c[nH]c2c(-n3ccnn3)ncc(F)c12`, in the data set with Plasma, the Cp entry is “BLD”. Besides, the half-life in data set [9] was 1.4 h. In addition, the area under the curve (AUC) at 24 h in [7] came out at 86 µM·h. Also, in data set [1], the CLint scaled is below 21 mL/min/kg. In addition, in data set [4], the maximum concentration (Cmax) turned out to be 9480 nM. The Drug absorption result in [10] is “Active”. In addition, the figures for the bioavailability in data set [11] and in data set [8] were 30% and 64%, respectively. In data set [12], the solubility was 7 µg/mL (≈ 15.6 µM).
